One series deals with Plasmodium yoelii. Nature of the series: Inhibition of beta hematin formation in Plasmodium yoelii infected swiss mouse RBC after 16 hrs. In kind it is functional, organism-based. In a few lines: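 Source material was plasma from male Swiss mice (15–20 g) inoculated with 1 × 10⁵ P. yoelii-infected RBCs. Blood was taken by cardiac puncture at 50% parasitemia into 2.0% citrate and centrifuged. The 1.0 mL mix held 100 mM sodium acetate pH 5.1, plasma, hemin substrate and compound at […]. It ran in triplicate for 16 h at 37 °C with rotary shaking. The washed β-hematin pellet was dissolved in NaOH and read at 400 nm. IC50 came from nonlinear regression.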

For series [1], the system named is Plasmodium falciparum. Nature of the series: Antimalarial activity against chloroquine-susceptible Plasmodium falciparum 3D7 after 72 hrs by SYBR Green-I based fluorescence assay. The note with it: 3D7, 72 h. In kind it is functional, organism-based. Summed up: (§1)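 Asynchronous culture (>80% rings), 1.0% parasitized cell suspension at 0.8% parasitaemia, exposed to twofold serial dilutions of compound (DMSO stock 5 mg/mL). Incubated 72 h at 37 °C under 5% CO₂ in air. Lysis buffer with SYBR Green I added, then 1 h at 37 °C. Fluorescence read at 485/530 nm. IC₅₀ from logit regression of dose-response curves. Mean of three experiments in triplicate.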

In series [2] the test system is Plasmodium falciparum. As to the kind of experiment: Antimalarial activity against chloroquine-resistant Plasmodium falciparum K1 after 72 hrs by SYBR Green-I based fluorescence assay. In kind it is functional, organism-based. The note with it: for pIC50: Plasmodium falciparum, K1, 72 h, read-out: IC50. Summed up: as §1
Series [3] in a line: Selectivity index, ratio of IC50 for african green monkey Vero cells to IC50 for Plasmodium falciparum. The note with it: read-out: Ratio IC50. It counts as toxicity, cell-based. In a few lines: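 SI = CC50/IC50. CC50 was measured in Vero monkey kidney cells (C1008) by MTT after 72 h exposure to compound dilutions, using nonlinear regression. IC50 came from a 72 h SYBR Green I fluorescence assay in P. falciparum (1.0% parasitized cells, 0.8% parasitaemia, mostly ring stages, 37 °C, 5% CO2). Those values came from logit regression.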

Series [4] is described as follows: Inhibition of hydrogen peroxide-mediated hemin decomposition assessed as remaining hemin level at 20 uM after 30 mins by […] (reference value: 43%). In kind it is functional. In a few lines: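 Hemin (in 0.1 N NaOH) was mixed with BSA in 0.2 M sodium acetate pH 5.1 and compound, then equilibrated for 10 min at room temperature. The reaction was started with 20 mM H2O2 and ran 30 min at room temperature. Read-out was the decrease in Soret absorbance at 405 nm, reported as % hemin remaining. Controls used water instead of H2O2. Data are the mean of three experiments in triplicate.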

pIC50: −log10 of the molar value. Converted amounts (≈) assume the structure as drawn. Where only a bound is given, the exact number is not on record here.

`COc1ccc(/C=C(\Oc2ccc(/C=N/Nc3ccnc4cc(Cl)ccc34)cc2)C(=O)c2ccc(Cl)cc2)cc1` gave an IC50 with Plasmodium yoelii of 17.6 µg/mL (≈ 31 µM). Also, the pIC50 with Plasmodium falciparum [1] is 7.32; with Plasmodium falciparum [2], 7.01. The selectivity ratio in series [3] amounted to 2050.

As to `O=C(/C(=C/c1ccc(Cl)cc1)Oc1ccc(/C=N/Nc2ccnc3cc(Cl)ccc23)cc1)c1ccc(Cl)cc1`, the IC50 with Plasmodium yoelii was found to be 8.38 µg/mL (≈ 14.6 µM). The negative-log IC50 (pIC50) was 6.84 in the series on Plasmodium falciparum [1] and 6.70 with Plasmodium falciparum [2]. Further, the selectivity ratio in series [3] is 1210.

Molecule `O=C(/C(=C/c1ccc(F)cc1)Oc1ccc(/C=N/Nc2ccnc3cc(Cl)ccc23)cc1)c1ccc(Cl)cc1` returned an IC50 in the series with Plasmodium yoelii of 15.6 µg/mL (≈ 28 µM). In addition, the negative logarithm of the IC50 (pIC50) in the series with Plasmodium falciparum [1] is 7.54; in the series on Plasmodium falciparum [2], 6.99. Moreover, the selectivity ratio in series [3] worked out at 6200.

As for `COc1ccc(/C=C(\Oc2ccc(/C=N/Nc3ccnc4cc(Cl)ccc34)cc2)C(=O)c2ccc(Cl)cc2)c(OC)c1OC`, it took 3.52 µg/mL (≈ 5.6 µM) to reach half-maximal inhibition with Plasmodium yoelii (IC50). In addition, the pIC50 in the series on Plasmodium falciparum [1] is 6.91; with Plasmodium falciparum [2], 7.08. Also, the selectivity ratio in series [3] was determined as 837. Also, the Activity in series [4] was 63%.

Turning to `O=C(/C(=C/c1cccc([N+](=O)[O-])c1)Oc1ccc(/C=N/Nc2ccnc3cc(Cl)ccc23)cc1)c1ccc(Cl)cc1`, the IC50 in the series on Plasmodium yoelii was determined as 5.72 µg/mL (≈ 9.8 µM). The negative logarithm of the IC50 (pIC50) in the series with Plasmodium falciparum [1] is 6.89; with Plasmodium falciparum [2], 6.50. Also, the selectivity ratio in series [3] was determined as 1340.

`COc1ccc(/C=C(\Oc2ccc(/C=N/Nc3ccnc4cc(Cl)ccc34)cc2)C(=O)c2ccc(Cl)cc2)cc1OC`: the IC50 in the series with Plasmodium yoelii was 3.46 µg/mL (≈ 5.78 µM). For the same molecule, the results for the pIC50 in the series with Plasmodium falciparum [1] and in the series with Plasmodium falciparum [2] were 7.08 and 7.01, respectively. Also, the selectivity ratio in series [3] was determined as 1440. Also, the Activity in series [4] was 59%.

For `O=C(/C(=C/c1ccccc1)Oc1ccc(/C=N/Nc2ccnc3cc(Cl)ccc23)cc1)c1ccc(Cl)cc1`, in the series with Plasmodium yoelii, the IC50 turned out to be 5.66 µg/mL (≈ 10.5 µM). In addition, the pIC50 with Plasmodium falciparum [1] was 7.10; in the series with Plasmodium falciparum [2], 6.96. The selectivity ratio in series [3] came out at 2360.

As for `COc1ccc(OC)c(/C=C(\Oc2ccc(/C=N/Nc3ccnc4cc(Cl)ccc34)cc2)C(=O)c2ccc(Cl)cc2)c1`, the IC50 in the series with Plasmodium yoelii was found to be 25 µg/mL (≈ 41.8 µM). Also, the pIC50 with Plasmodium falciparum [1] is 6.60; in the series with Plasmodium falciparum [2] it was 6.90. The selectivity ratio in series [3] turned out to be 669.

Regarding `O=C(COc1ccc(/C=N/Nc2ccnc3cc(Cl)ccc23)cc1)c1ccc(Cl)cc1`, the IC50 in the series with Plasmodium yoelii came out at 16.4 µg/mL (≈ 36.4 µM). For the same molecule, the pIC50 was 7.44 in the series on Plasmodium falciparum [1] and 6.90 in the series with Plasmodium falciparum [2]. Also, the selectivity ratio in series [3] amounted to 800.

For the molecule `O=C(/C(=C/c1ccc([N+](=O)[O-])cc1)Oc1ccc(/C=N/Nc2ccnc3cc(Cl)ccc23)cc1)c1ccc(Cl)cc1`, the IC50 was 12.8 µg/mL (≈ 21.9 µM) in the series with Plasmodium yoelii and “Not Active” in the series on Plasmodium falciparum [2]. For the same molecule, the pIC50 in the series with Plasmodium falciparum [1] was less than 6.30.

In the series with Plasmodium yoelii, `COc1cc(/C=C(\Oc2ccc(/C=N/Nc3ccnc4cc(Cl)ccc34)cc2)C(=O)c2ccc(Cl)cc2)cc(OC)c1OC` came in with an IC50 of 10.8 µg/mL (≈ 17.2 µM). In addition, the negative logarithm of the IC50 (pIC50) is 7.02 in the series on Plasmodium falciparum [1] and 6.91 in the series with Plasmodium falciparum [2]. Besides, the selectivity ratio in series [3] was 970.

In the series with Plasmodium yoelii, `COc1cc(OC)c(OC)cc1/C=C(\Oc1ccc(/C=N/Nc2ccnc3cc(Cl)ccc23)cc1)C(=O)c1ccc(Cl)cc1` registered an IC50 of 10.6 µg/mL (≈ 16.9 µM). The results for the pIC50 in the series with Plasmodium falciparum [1] and with Plasmodium falciparum [2] were 7.04 and 7.05, respectively. Moreover, the selectivity ratio in series [3] is 728.

For `Cc1ccc(/C=C(\Oc2ccc(/C=N/Nc3ccnc4cc(Cl)ccc34)cc2)C(=O)c2ccc(Cl)cc2)cc1`, the IC50 in the series with Plasmodium yoelii stood at 5.58 µg/mL (≈ 10.1 µM). The pIC50 in the series on Plasmodium falciparum [1] was 6.95; in the series on Plasmodium falciparum [2], 7.01. The selectivity ratio in series [3] amounted to 1620.

As for `O=C(/C(=C/c1ccoc1)Oc1ccc(/C=N/Nc2ccnc3cc(Cl)ccc23)cc1)c1ccc(Cl)cc1`, in the series with Plasmodium yoelii, it took 3.74 µg/mL (≈ 7.08 µM) to reach half-maximal inhibition (IC50). Besides, the pIC50 is 7.24 with Plasmodium falciparum [1] and 6.94 in the series on Plasmodium falciparum [2]. For the same molecule, the selectivity ratio in series [3] was found to be 962. Moreover, in series [4], the Activity turned out to be 53%.

In the case of `O=C(/C(=C/c1ccc(F)cc1F)Oc1ccc(/C=N/Nc2ccnc3cc(Cl)ccc23)cc1)c1ccc(Cl)cc1`, the negative-log IC50 (pIC50) in the series on Plasmodium falciparum [1] was 6.86; with Plasmodium falciparum [2], 6.77. The selectivity ratio in series [3] was found to be 1040.

`CCN(CC)CCCC(C)Nc1ccnc2cc(Cl)ccc12` (configuration not stated) [CHLOROQUINE] registered an IC50 with Plasmodium yoelii of 3.75 µg/mL (≈ 11.7 µM). Further, the Activity in series [4] amounted to 65%.

With `O=C(/C(=C/c1ccc(Cl)cc1Cl)Oc1ccc(/C=N/Nc2ccnc3cc(Cl)ccc23)cc1)c1ccc(Cl)cc1`, the IC50 is 5.91 µg/mL (≈ 9.73 µM) in the series with Plasmodium yoelii and “Not Active” in the series with Plasmodium falciparum [2]. The same molecule had a negative-log IC50 (pIC50) in the series on Plasmodium falciparum [1] of 6.53. For the same molecule, in series [3], the selectivity ratio is 560.

In general, IC50 refers to the concentration that gives 50% inhibition. One may read the pIC50 as −log10 of the IC50, conventionally taken in molar units.

Values taken from ChEMBL document CHEMBL2062381, “Synthesis and in vitro evaluation of new chloroquine-chalcone hybrids against chloroquine-resistant strain of Plasmodium falciparum” (Bioorg Med Chem Lett, 2012).
